# T cruzi growth-1 = blocks T. cruzi growth in NIH3T3 culture | T. cruzi beta-gal in NIH3T3, GalScreen luminescence, 90 h | AID 624255 | 77,000 compounds, 5.9% hits | inhibition, % at 8.34 µM;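 active = mean inhibition above about 93%, with at least 55% of replicates each passing it, limit read from the data, passing the limit was not always enough; inconclusive = only one of those two conditions holds; inactive = neither condition holds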
# KDM4C inh = inhibitors of human demethylase GASC-1 KDM4C; Q9H3R0; GST-KDM4C 2-372, H3K9me3 peptide, LANCE TR-FRET; inhibition, % at 12.5 µM; 96,000 compounds, 0.15% hits; AID 720574;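 active = mean replicate inhibition above about 25%, with at least 55% of replicates also reaching it, limit read from the data, passing the limit was not always enough; inconclusive = only one of those two conditions met; inactive = neither condition met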
#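 Material: GST-tagged GASC-1 (JMJD2C) catalytic fragment, aa 2-372 / Quantity: enzyme final amount 10 nM / Medium: HEPES buffer, pH 7.5, plus ascorbate / Doses: one test concentration per compound / Incubation: 30 min reaction, 60 min detection, RT / Measured by: LANCE TR-FRET / Read-out: inhibition from TR-FRET ratio decrease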
# IDH1 mut inh = blocks human IDH1 R132H reductase activity; O75874; diaphorase/resazurin fluorescence, 60 min; inhibition, % at 10 µM; 70,000 compounds, 0.18% hits; AID 624101; in the data active = inhibition above about 34%; inconclusive = no clear call, values can overlap the other calls; inactive = below about 11%;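 note: 0% = DMSO and 100% = no enzyme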
# Target sequence (O75874 whole entry R132H): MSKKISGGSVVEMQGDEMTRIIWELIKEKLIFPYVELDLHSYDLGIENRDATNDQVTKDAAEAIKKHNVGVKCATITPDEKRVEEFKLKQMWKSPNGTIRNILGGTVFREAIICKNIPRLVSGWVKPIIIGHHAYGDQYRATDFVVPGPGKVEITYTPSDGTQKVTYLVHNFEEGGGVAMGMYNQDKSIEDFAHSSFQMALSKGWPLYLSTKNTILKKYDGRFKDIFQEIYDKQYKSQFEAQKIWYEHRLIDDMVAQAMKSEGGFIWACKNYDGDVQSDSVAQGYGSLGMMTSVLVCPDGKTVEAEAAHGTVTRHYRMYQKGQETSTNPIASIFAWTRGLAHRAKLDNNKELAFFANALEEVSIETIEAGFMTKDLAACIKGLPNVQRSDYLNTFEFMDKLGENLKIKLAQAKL
# T cruzi growth-2 = inhibitors of T. cruzi proliferation; T. cruzi beta-gal in NIH3T3, GalScreen luminescence, 90 h; inhibition, % at 8.35 µM; AID 651739; shares compounds with T cruzi growth-1; 5,600 compounds, 72% hits;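 active = mean replicate inhibition above about 95% and at least 55% of replicates individually reaching it, limit read from the data; inconclusive = only one of the two criteria is met; inactive = neither criterion is met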
# T cruzi growth-3 = Trypanosoma cruzi proliferation inhibition. shares compounds with T cruzi growth-1. T. cruzi beta-gal in NIH3T3, GalScreen luminescence, 90 h. inhibition, % at 2.09 µM. 5,600 compounds, 21% hits. AID 651740;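 active = mean inhibition above about 95%, with at least 55% of replicates also reaching it, limit read from the data; inconclusive = meets just one of the two conditions; inactive = meets neither condition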;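 note: plate controls were neutral control median for no effect and positive control median for full effect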
# NIH3T3 tox = kills mouse NIH/3T3 fibroblasts | AID 651742 | 5,600 compounds, 14% hits | cytotoxicity (signal decrease), % at 8.35 µM | NIH/3T3 viability, CellTiter-Glo ATP luminescence, 90 h | shares compounds with T cruzi growth-1;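 active = mean signal decrease across replicates above about 35% based on untreated-well scatter, with enough replicates individually passing, limit read from the data; inconclusive = no rule stated though some were filed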;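 note: 0% = median of neutral control wells and 100% = median of positive control wells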
# 3T3 cytotox 2 = NIH/3T3 (mouse) viability loss; shares compounds with T cruzi growth-1; NIH/3T3 viability, CellTiter-Glo ATP luminescence, 90 h; inhibition, % at 24.9 µM; 5,600 compounds, 56% hits; AID 651744;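 active = mean loss of cell viability signal at or above a set limit, and enough replicates individually reaching it; inconclusive = meets only the mean limit or only the replicate share; inactive = meets neither condition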;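 note: 0% = median of neutral control wells and 100% = median of positive control wells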
# The depositor's hits bear a star; ? = inconclusive; . = no result shown. Many of the other results were omitted from the sample, so hits are more common in it than they were.
SMILES,T cruzi growth-1,KDM4C inh,IDH1 mut inh,T cruzi growth-2,T cruzi growth-3,NIH3T3 tox,3T3 cytotox 2
CCc1ccc(CCC(=O)Nc2ccc(Cl)cc2Cl)o1,.,.,0,.,.,.,.
CC(C)C#Cc1ccc([C@H]2[C@@H](CO)N3CCCCN(C(=O)NC(C)C)C[C@H]23)cc1,102*,0,.,111*,87,0,49*
C[C@H](NC(=O)C[C@H]1CC[C@@H]2[C@H](COC[C@@H](O)CN2C(=O)Nc2cccc(Cl)c2)O1)c1ccccc1,32,-3,.,.,.,.,.
CO[C@H]1CN(C)C(=O)c2ccc(NC(=O)Nc3ccccc3)cc2OC[C@H](C)NC[C@H]1C,-19,3,-1,.,.,.,.
O=S(=O)(c1ccccc1)c1nc(-c2ccccc2Cl)oc1NCc1cccnc1,.,.,-1,.,.,.,.
C[C@@H]1CN([C@@H](C)CO)C(=O)c2cc(NC(=O)NC3CCCCC3)ccc2O[C@@H](C)CCCCO[C@@H]1CN(C)Cc1ccncc1,87,1,0,.,.,.,.
C[C@@H]1CCCCO[C@@H](CN(C)CC2CCCCC2)[C@H](C)CN([C@H](C)CO)C(=O)c2cc(NC(=O)c3ccccc3)ccc2O1,117*,-1,.,112*,?,20,105*
Cc1ccc(S(=O)(=O)N2CC[C@@H]3[C@@H](CO)N(C)c4ccc(-c5ccccc5F)cc4[C@@H]32)cc1,75,11,.,.,.,.,.
COc1ccccc1C#Cc1ccc2c(c1)O[C@H](CN(C)Cc1ccccc1)[C@@H](C)CN([C@H](C)CO)S2(=O)=O,114*,-3,2,99*,112*,-47,-16
C[C@@H]1CCCCO[C@@H](CN(C)Cc2ccncc2)[C@@H](C)CN([C@@H](C)CO)C(=O)c2cc(NS(=O)(=O)c3cccs3)ccc2O1,28,2,19,.,.,.,.
C[C@@H]1CN([C@@H](C)CO)S(=O)(=O)c2ccc(C#CC3CCCC3)cc2O[C@@H]1CN(C)C(=O)c1cccc(F)c1,118*,0,-1,102*,98*,19,106*
C[C@@H]1CN([C@H](C)CO)C(=O)c2cc(NS(=O)(=O)c3ccc(F)cc3)ccc2O[C@@H](C)CCCCO[C@H]1CN(C)C(=O)C1CCCCC1,?,-3,.,101*,63,-7,-6
C[C@@H]1CN([C@H](C)CO)C(=O)c2cc(NC(=O)Nc3ccccc3)ccc2O[C@@H](C)CCCCO[C@@H]1CN(C)CC1CCCCC1,87,-1,-1,.,.,.,.
O=C(Nc1ccccc1)N1CCCCN2[C@H](CO)[C@@H](c3ccc(C#CC4CC4)cc3)[C@H]2C1,91,2,.,.,.,.,.
COc1ccc(CN(C)C[C@H]2OCCCC[C@H](C)Oc3ccc(NC(=O)Nc4ccc(OC)cc4)cc3C(=O)N([C@H](C)CO)C[C@H]2C)cc1,106*,8,.,103*,57,21,25*
CC(=O)N[C@H]1[C@H](O[C@@H]2[C@@H](O)[C@H](C)O[C@@H](Oc3ccc4c(=O)c(-c5ccc(O)cc5)coc4c3)[C@@H]2O)O[C@H](CO)[C@@H](O[C@@H]2O[C@@H](C)[C@H](O)[C@@H](O)[C@H]2O)[C@@H]1O,.,.,0,.,.,.,.
C[C@H](CO)N1C[C@H](C)[C@H](CN(C)Cc2ccncc2)Oc2cc(C3=CCCC3)ccc2S1(=O)=O,108*,7,.,97*,88,21,44*
CO[C@@H]1CN(C)C(=O)c2cc(NC(=O)C3CCC3)ccc2OC[C@@H](C)N(C(=O)NC(C)C)C[C@@H]1C,.,1,0,.,.,.,.
Cc1noc(C)c1S(=O)(=O)Nc1ccc2c(c1)C(=O)N([C@@H](C)CO)C[C@H](C)[C@@H](CN(C)C(=O)Nc1ccc(C(F)(F)F)cc1)OCCCC[C@H](C)O2,125*,0,3,95*,111*,5,63*
COc1ccccc1NC(=O)N1CCCCN2[C@H](CO)[C@@H](c3ccc(-c4cccc(F)c4)cc3)[C@@H]2C1,111,-2,.,.,.,.,.
C[C@H]1CCCCO[C@H](CN(C)C(=O)C2CCCCC2)[C@@H](C)CN([C@@H](C)CO)C(=O)c2cc(NC(=O)Nc3ccc(C(F)(F)F)cc3)ccc2O1,121*,2,0,96*,111*,-4,31*
Cc1noc(C)c1NC(=O)Nc1ccc2c(c1)CC(=O)N([C@@H](C)CO)C[C@@H](C)[C@H](CN(C)S(C)(=O)=O)O2,.,11,.,.,.,.,.
COc1cccc(S(=O)(=O)Nc2ccc3c(c2)[C@@H]2C[C@@H](CC(=O)NCc4ccccc4F)O[C@H](CO)[C@@H]2O3)c1,-34,0,0,.,.,.,.
CN1C(=O)c2cc(NC(=O)Cc3cccs3)ccc2OC[C@H]2O[C@H](CC(=O)N[C@@H]3CCN(Cc4ccccc4)C3)CC[C@@H]21,53,1,.,.,.,.,.
C[C@@H]1CN([C@H](C)CO)S(=O)(=O)c2ccc(C#CC3CCCC3)cc2O[C@@H]1CN(C)C(=O)c1cccc(F)c1,123*,-2,.,95*,?,11,103*
SMILES,T cruzi growth-1,KDM4C inh,IDH1 mut inh,T cruzi growth-2,T cruzi growth-3,NIH3T3 tox,3T3 cytotox 2
COc1ccc(S(=O)(=O)N[C@H]2C=C[C@H](CC(=O)N3CCC(Cc4ccccc4)CC3)O[C@H]2CO)cc1,25,1,0,.,.,.,.
CN1c2ccc(-c3ccccc3)cc2[C@@H]2[C@@H](CCN2C(=O)c2ccc3c(c2)OCO3)[C@H]1CO,106*,-2,.,105*,108*,9,30*
C[C@H]1CN([C@@H](C)CO)C(=O)c2cc(NC(=O)C3CCCCC3)ccc2O[C@@H]1CN(C)CC1CC1,-7,4,1,.,.,.,.
CN1c2ccc(-c3ccccc3F)cc2[C@H]2[C@H](CCN2C(=O)NC2CCCCC2)[C@H]1CO,.,-10,.,.,.,.,.
CN(C)C(=O)c1ccc(-c2ccc3c(c2)[C@@H]2[C@@H](CCN2C(=O)Cc2ccccn2)[C@@H](CO)N3C)cc1,93,2,.,.,.,.,.
O=S(=O)(c1ccccc1)N1CCCCN2[C@@H](CO)[C@@H](c3ccc(C#Cc4cccnc4)cc3)[C@@H]2C1,113*,3,.,112*,107*,-15,91*
COCC(=O)N1CCCCN2[C@@H](CO)[C@@H](c3ccc(-c4ccc(OC)cc4)cc3)[C@@H]2C1,103*,0,.,83,77,-6,-4
C[C@@H]1CN([C@H](C)CO)C(=O)c2cc(NC(=O)Nc3ccc(C(F)(F)F)cc3)ccc2O[C@@H](C)CCCCO[C@@H]1CN(C)S(=O)(=O)c1ccccc1,90,2,3,.,.,.,.
COC(=O)[C@H]1[C@H](CO)[C@H]2Cn3c(ccc(-c4ccccc4OC)c3=O)[C@H]2N1CC1CCOCC1,5,3,.,.,.,.,.

# Compound activity deposited in PubChem BioAssay by Broad Institute.
